Assay results reported in ChEMBL document CHEMBL4610084, “Antibacterial and ATP Synthesis Modulating Compounds from Salvia tingitana” (2020).

Columns and labels:
Assay type in all cases: functional
Enterococcus faecium [1] = assay: Antibacterial activity against Enterococcus faecium MB2 after 24 hrs by microdilution assay; conditions: MB2, 24 h
Summary of the method: (§1)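 Broth microdilution MIC against clinical or seawater-isolated strains (identified by standard procedures and MALDI-TOF), with compound solutions and testing as in earlier work. MIC reported in μg/mL and μM.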

Staphylococcus hominis = assay: Antibacterial activity against Methicillin-resistant Staphylococcus hominis MB124 after 24 hrs by microdilution assay; conditions: MB124, 24 h
Summary of the method: (§2)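 Broth microdilution MIC, run as in an earlier cited report. Strains are clinical isolates identified by standard methods and MALDI-TOF; E. faecalis MB19 and MB51 are Ligurian seawater isolates. Highest concentration tested was 128 μg/mL. MICs are given in μg/mL and μM, with oxacillin and vancomycin as reference antibiotics.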

Enterococcus faecalis [2] = assay: Antibacterial activity against Vancomycin resistant Enterococcus faecalis MB1 after 24 hrs by microdilution assay; conditions: MB1, 24 h; summary of the method: as §2
Enterococcus faecium [3] = assay: Antibacterial activity against Enterococcus faecium MB152 after 24 hrs by microdilution assay; conditions: MB152, 24 h; summary of the method: as §1
Enterococcus avium = assay: Antibacterial activity against Enterococcus avium MB119 after 24 hrs by microdilution assay; conditions: MB119, 24 h; summary of the method: as §1
[4] = test system: Staphylococcus epidermidis; assay: Antibacterial activity against Methicillin-resistant Staphylococcus epidermidis MB165 after 24 hrs by microdilution assay; conditions: MB165, 24 h; summary of the method: as §2
[5] = test system: Staphylococcus epidermidis; assay: Antibacterial activity against Methicillin-resistant Staphylococcus epidermidis MB169 after 24 hrs by microdilution assay; conditions: MB169, 24 h; summary of the method: as §2
Staphylococcus aureus [6] = assay: Antibacterial activity against Methicillin-resistant Staphylococcus aureus MB18 after 24 hrs by microdilution assay; conditions: MB18, 24 h; summary of the method: as §2
[7] = test system: Staphylococcus haemolyticus; assay: Antibacterial activity against Methicillin-resistant Staphylococcus haemolyticus MB115 after 24 hrs by microdilution assay; conditions: MB115, 24 h; summary of the method: as §2
[8] = test system: Staphylococcus saprophyticus; assay: Antibacterial activity against Staphylococcus saprophyticus MB41 after 24 hrs by microdilution assay; conditions: MB41, 24 h; summary of the method: as §1
[9] = test system: Enterococcus casseliflavus; assay: Antibacterial activity against Vancomycin resistant Enterococcus casseliflavus MB159 after 24 hrs by microdilution assay; conditions: MB159, 24 h; summary of the method: as §2
Staphylococcus aureus [10] = assay: Antibacterial activity against Methicillin-resistant Staphylococcus aureus MB188 after 24 hrs by microdilution assay; conditions: MB188, 24 h; summary of the method: as §2
Enterococcus faecalis [11] = assay: Antibacterial activity against Vancomycin resistant Enterococcus faecalis MB19 after 24 hrs by microdilution assay; conditions: MB19, 24 h; summary of the method: as §2
[12] = test system: Staphylococcus lugdunensis; assay: Antibacterial activity against Staphylococcus lugdunensis MB96 after 24 hrs by microdilution assay; conditions: MB96, 24 h; summary of the method: as §1
Staphylococcus simulans = assay: Antibacterial activity against Staphylococcus simulans MB94 after 24 hrs by microdilution assay; conditions: MB94, 24 h; summary of the method: as §1
Enterococcus durans = assay: Antibacterial activity against Enterococcus durans MB113 after 24 hrs by microdilution assay; conditions: MB113, 24 h; summary of the method: as §1
Enterococcus faecalis [13] = assay: Antibacterial activity against Enterococcus faecalis MB76 after 24 hrs by microdilution assay; conditions: MB76, 24 h; summary of the method: as §2
Staphylococcus capitis = assay: Antibacterial activity against Methicillin-resistant Staphylococcus capitis MB71 after 24 hrs by microdilution assay; conditions: MB71, 24 h; summary of the method: as §2
Enterococcus faecium [14] = assay: Antibacterial activity against Enterococcus faecium MB3 after 24 hrs by microdilution assay; conditions: MB3, 24 h; summary of the method: as §1
Enterococcus gallinarum = assay: Antibacterial activity against Vancomycin resistant Enterococcus gallinarum MB111 after 24 hrs by microdilution assay; conditions: MB111, 24 h; summary of the method: as §2
Staphylococcus warneri = assay: Antibacterial activity against Methicillin-resistant Staphylococcus warneri MB74 after 24 hrs by microdilution assay; conditions: MB74, 24 h; summary of the method: as §2
Enterococcus faecalis [15] = assay: Antibacterial activity against Vancomycin resistant Enterococcus faecalis MB51 after 24 hrs by microdilution assay; conditions: MB51, 24 h; summary of the method: as §2

SMILES | MIC (Enterococcus faecium [1]) | MIC (Staphylococcus hominis) | MIC (Enterococcus faecalis [2]) | MIC (Enterococcus faecium [3]) | MIC (Enterococcus avium) | MIC [4] | MIC [5] | MIC (Staphylococcus aureus [6]) | MIC [7] | MIC [8] | MIC [9] | MIC (Staphylococcus aureus [10]) | MIC (Enterococcus faecalis [11]) | MIC [12] | MIC (Staphylococcus simulans) | MIC (Enterococcus durans) | MIC (Enterococcus faecalis [13]) | MIC (Staphylococcus capitis) | MIC (Enterococcus faecium [14]) | MIC (Enterococcus gallinarum) | other results
COC1O[C@H]2C[C@@](C)(O)[C@H](CC/C(C)=C/CC3OC(=O)C=C3C)[C@@]3(C)CCC[C@]1(C)[C@H]23 (stereo partly specified) | 296 µM | 148 µM | 296 µM | 148 µM | 296 µM | 148 µM | 148 µM | 296 µM | 296 µM | 296 µM | 148 µM | 296 µM | 148 µM | 296 µM | 296 µM | 296 µM | 296 µM | 74.1 µM | 296 µM | 296 µM | MIC (Staphylococcus warneri): 148 µM; MIC (Enterococcus faecalis [15]): 296 µM
CC1=CC(=O)O[C@@H]1C/C=C(\C)CC[C@@H]1[C@@]2(C)CCC[C@@]3(C)C(O)O[C@@H](C[C@@]1(C)O)[C@H]23 (stereo partly specified) | > 128 µg/mL | > 128 µg/mL | > 128 µg/mL | > 128 µg/mL | > 128 µg/mL | > 128 µg/mL | > 128 µg/mL | > 128 µg/mL | > 128 µg/mL | > 128 µg/mL | > 128 µg/mL | > 128 µg/mL | > 128 µg/mL | > 128 µg/mL | > 128 µg/mL | > 128 µg/mL | > 128 µg/mL | > 128 µg/mL | > 128 µg/mL | > 128 µg/mL | MIC (Staphylococcus warneri): > 128 µg/mL; MIC (Enterococcus faecalis [15]): > 128 µg/mL
CC1=CC(=O)O[C@@H]1C/C=C(\C)CC[C@@H]1[C@@]2(C)CCC[C@@](C)(CO)[C@@H]2[C@@H](O)C[C@@]1(C)O | > 128 µg/mL | > 128 µg/mL | > 128 µg/mL | > 128 µg/mL | > 128 µg/mL | > 128 µg/mL | > 128 µg/mL | > 128 µg/mL | > 128 µg/mL | > 128 µg/mL | > 128 µg/mL | > 128 µg/mL | > 128 µg/mL | > 128 µg/mL | > 128 µg/mL | > 128 µg/mL | > 128 µg/mL | > 128 µg/mL | > 128 µg/mL | > 128 µg/mL | MIC (Staphylococcus warneri): > 128 µg/mL; MIC (Enterococcus faecalis [15]): > 128 µg/mL
CN[C@H](CC(C)C)C(=O)N[C@H]1C(=O)N[C@@H](CC(N)=O)C(=O)N[C@H]2C(=O)N[C@H]3C(=O)N[C@H](C(=O)N[C@H](C(=O)O)c4cc(O)cc(O)c4-c4cc3ccc4O)[C@H](O)c3ccc(c(Cl)c3)Oc3cc2cc(c3O[C@@H]2O[C@H](CO)[C@@H](O)[C@H](O)[C@H]2O[C@H]2C[C@](C)(N)[C@H](O)[C@H](C)O2)Oc2ccc(cc2Cl)[C@H]1O [VANCOMYCIN] | 1.38 µM |  | 22.1 µM | 177 µM | 0.69 µM |  |  |  |  |  | 2.76 µM |  | 22.1 µM |  |  | 0.69 µM | 88.3 µM |  | 88.3 µM | 11 µM | MIC (Enterococcus faecalis [15]): 44.2 µM
CC1=CC(=O)O[C@@H]1[C@@H](O)/C=C(\C)CC[C@@H]1[C@@]2(C)CCC[C@@]3(C)C(=O)O[C@@H](C[C@@]1(C)O)[C@H]23 | 296 µM | > 128 µg/mL | 148 µM | 148 µM | 148 µM | 296 µM | > 128 µg/mL | 296 µM | 296 µM | > 128 µg/mL | 296 µM | > 128 µg/mL | 296 µM | > 128 µg/mL | > 128 µg/mL | 286 µM | 296 µM | 296 µM | 296 µM | 148 µM | MIC (Staphylococcus warneri): 296 µM; MIC (Enterococcus faecalis [15]): 296 µM
COc1ccc(-c2cc(=O)c3c(OC)c(OC)c(OC)cc3o2)cc1 | 390 µM | 390 µM | 195 µM | 195 µM | 390 µM | > 128 µg/mL | 390 µM | 390 µM | > 128 µg/mL | > 128 µg/mL | 390 µM | > 128 µg/mL | 195 µM | > 128 µg/mL | > 128 µg/mL | 195 µM | 390 µM | 390 µM | 195 µM | 195 µM | MIC (Staphylococcus warneri): 390 µM; MIC (Enterococcus faecalis [15]): 390 µM
COc1ccc(-c2cc(=O)c3c(O)c(OC)c(OC)cc3o2)cc1O [EUPATORIN] | 372 µM | > 128 µg/mL | 186 µM | 372 µM | 186 µM | > 128 µg/mL | > 128 µg/mL | > 128 µg/mL | > 128 µg/mL | > 128 µg/mL | 372 µM | > 128 µg/mL | 186 µM | > 128 µg/mL | > 128 µg/mL | > 128 µg/mL | 186 µM | > 128 µg/mL | > 128 µg/mL | 186 µM | MIC (Staphylococcus warneri): > 128 µg/mL; MIC (Enterococcus faecalis [15]): 372 µM
CC1(C)CCC[C@]2(C)[C@@H](CC[C@](C)(O)[C@H]3CO3)[C@](C)(O)CC[C@@H]12 | 198 µM | 395 µM | 99 µM | 198 µM | 99 µM | 395 µM | 395 µM | 395 µM | 395 µM | 395 µM | 198 µM | 395 µM | 198 µM | 198 µM | 395 µM | 198 µM | 198 µM | 395 µM | 99 µM | 99 µM | MIC (Staphylococcus warneri): 198 µM; MIC (Enterococcus faecalis [15]): 99 µM
Cc1onc(-c2ccccc2)c1C(=O)N[C@@H]1C(=O)N2[C@@H]1SC(C)(C)[C@@H]2C(=O)O [OXACILLIN] |  | 39.9 µM |  |  |  | 638 µM | 638 µM | 638 µM | 39.9 µM | 2.49 µM |  | 1280 µM |  | 1.25 µM | 0.62 µM |  |  | 638 µM |  |  | MIC (Staphylococcus warneri): 319 µM
